Reference: ChEMBL document CHEMBL3102735, “Enhancing the pharmacodynamic profile of a class of selective COX-2 inhibiting nitric oxide donors” (Bioorg Med Chem, 2014)

Columns and labels:
Mus musculus [1] = assay: Antihyperalgesic activity in Swiss albino mouse assessed as reduction in carrageenan-induced inflammation at 20 mg/kg, po after 120 mins relative to control; type: functional; parameters: scale not given: the % may be the effect or the level left
[2] = Clearance in Wistar rat at 10 mg/kg, iv by LC-MS/MS analysis; type: ADME, organism-based; parameters: dose 10 mg/kg, route intravenous; conditions: in vivo
How it was run: (§1)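 Male Han Wistar rats, three per route, single 10 mg/kg/5 mL dose iv or po in 5% DMSO, 5% Cremophor EL, 0.1% Tween 80 in 150 mM phosphate buffer pH 7. Jugular-vein blood sampled, plasma methanol-precipitated, parent and hydroxy metabolite quantified by LC–MS/MS in positive ESI MRM mode (LLOQ 1–15 ng/mL).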

Plasma = assay: Metabolic stability in Wistar rat plasma at 10 mg/kg, iv up to 6 hrs by LC-MS/MS analysis; type: ADME, organism-based; parameters: dose 10 mg/kg, route intravenous; conditions: in vivo
Mus musculus [3] = assay: Analgesic activity in po dosed Swiss albino mouse assessed as reduction of acetic acid-induced writhing measured every 10 mins after 5 mins of administration; type: functional, organism-based
How it was run: (§2)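 Male Swiss albino mice (23–25 g), compound given orally in CMC vehicle; writhing induced by 0.6% acetic acid (10 mL/kg) ip. Stretching movements counted for 10 min, starting 5 min after administration; percent reduction versus CMC-treated animals.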

[4] = Stability of the compound in phosphate buffer saline assessed as compound remaining at pH 7.4 after 30 mins by LC-MS/MS analysis; type: physicochemical; conditions: read-out: Stability
How it was run: (§3)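 1 mM DMSO stock added to 0.01 M PBS (pH 7.4) or 0.05 M simulated gastric fluid without pepsin (pH 1.5 with HCl); incubated in hybridisation oven; aliquots at 0, 30, 60, 120 min quenched with ice-cold acetonitrile containing internal standard; parent remaining (%) measured.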

Mus musculus [5] = assay: Antihyperalgesic activity in Swiss albino mouse assessed as reduction in carrageenan-induced inflammation at 40 mg/kg, po after 30 mins relative to control; type: functional; parameters: scale not given: the % may be the effect or the level left
[6] = Metabolic stability in Sprague-Dawley rat plasma assessed as compound remaining after 30 mins by LC-MS/MS analysis; type: ADME, cell-free; conditions: read-out: Stability
How it was run: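 Compound (12 µL of 1 mM DMSO solution into 588 µL medium) incubated in PBS pH 7.4, pepsin-free SGF pH 1.5, or EDTA rat plasma. Aliquots taken at 0, 30, 60, 120 min and quenched with ice-cold acetonitrile containing internal standard; parent remaining as percent.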

Mus musculus [7] = assay: Analgesic activity in Swiss albino mouse assessed as reduction of acetic acid-induced writhing at 40 mg/kg, po measured every 10 mins after 5 mins of administration relative to control; type: functional; parameters: scale not given: the % may be the effect or the level left; how it was run: as §2
Liver [8] = assay: Induction of nitric oxide production in Wistar rat liver homogenate assessed as nitrite level at 1 mM; type: functional, tissue-based; conditions: TDE = time-dependent effect
Mus musculus [9] = assay: Antiinflammatory activity in Swiss albino mouse assessed as reduction in carrageenan-induced paw edema at 20 mg/kg, po relative to control; type: functional; parameters: scale not given: the % may be the effect or the level left
How it was run: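 Intraplantar carrageenan, compound po in CMC; volume of right hind paw measured 4 h after carrageenan injection and compared with saline/carrageenan-treated controls; percent oedema reduction.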

Rattus norvegicus [10] = assay: Volume of distribution at steady state in Wistar rat at 10 mg/kg, iv by LC-MS/MS analysis; type: ADME, organism-based; parameters: dose 10 mg/kg, route intravenous; conditions: in vivo
[11] = target: T1, Prostaglandin G/H synthase 2 (Mus musculus) (UniProt Q05769); assay: Inhibition of LPS-induced COX-2 in mouse J774 cells using arachidonic acid as substrate assessed as inhibition of prostaglandin E2 production at 10 uM preincubated for 15 mins followed by substrate addition measured after 30 mins by RIA; type: cell-based
T1 sequence (whole entry): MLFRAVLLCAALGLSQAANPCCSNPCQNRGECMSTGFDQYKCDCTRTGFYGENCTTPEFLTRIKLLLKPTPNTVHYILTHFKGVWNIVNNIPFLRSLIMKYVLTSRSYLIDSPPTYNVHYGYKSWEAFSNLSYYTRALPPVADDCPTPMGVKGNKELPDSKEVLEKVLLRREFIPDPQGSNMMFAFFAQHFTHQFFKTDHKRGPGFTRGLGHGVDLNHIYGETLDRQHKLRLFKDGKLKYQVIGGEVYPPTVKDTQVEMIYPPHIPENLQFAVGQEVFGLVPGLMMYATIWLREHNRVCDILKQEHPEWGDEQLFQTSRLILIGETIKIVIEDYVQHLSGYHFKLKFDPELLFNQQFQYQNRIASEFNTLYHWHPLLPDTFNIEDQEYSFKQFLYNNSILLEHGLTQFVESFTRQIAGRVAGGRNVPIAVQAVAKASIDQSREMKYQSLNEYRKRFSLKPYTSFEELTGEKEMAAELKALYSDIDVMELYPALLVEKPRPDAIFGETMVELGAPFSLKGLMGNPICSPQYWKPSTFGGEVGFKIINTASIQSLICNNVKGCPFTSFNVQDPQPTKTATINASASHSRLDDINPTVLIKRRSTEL

Liver [12] = assay: Induction of nitric oxide production in Wistar rat liver homogenate assessed as nitrite level at 1 mM after 1 to 150 mins; type: functional, tissue-based
[13] = Solubility of the compound in phosphate buffer saline at pH 7.4 after 90 mins by HPLC analysis; type: physicochemical
How it was run: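 DMSO stock (20 mM) diluted 2 µL into 198 µL PBS 0.01 M pH 7.4 or pepsin-free SGF 0.05 M pH 1.5, duplicate wells, shaken 90 min at 300 rpm. Filtrates analysed by HPLC with photodiode-array detection against seven-point standards (1–200 µM).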

[14] = target: Prostaglandin G/H synthase 1 (Homo sapiens, UniProt P23219); assay: Inhibition of COX-1 in human whole blood assessed as thromboxane B2 production by RIA
Rattus norvegicus [15] = assay: Drug metabolism in Wistar rat plasma assessed as 2-(1-(4-fluorophenyl)-2-methyl-5-(4-(methylsulfonyl)phenyl)-1H-pyrrol-3-yl)-N-(2-hydroxyethyl)acetamide metabolite at 10 mg/kg, po up to 6 hrs by LC-MS/MS analysis; type: ADME, organism-based; parameters: dose 10 mg/kg, route oral; conditions: in vivo; how it was run: as §1
[16] = Stability of the compound in simulated gastric fluid assessed as compound remaining at pH 1.5 after 60 mins by LC-MS/MS analysis; type: physicochemical; conditions: read-out: Stability; how it was run: as §3
Liver [17] = assay: Induction of nitric oxide production in Wistar rat liver homogenate assessed as nitrate level at 1 mM after 1 to 150 mins; type: functional, tissue-based

Chain of Prostaglandin G/H synthase 1 (P23219 whole entry): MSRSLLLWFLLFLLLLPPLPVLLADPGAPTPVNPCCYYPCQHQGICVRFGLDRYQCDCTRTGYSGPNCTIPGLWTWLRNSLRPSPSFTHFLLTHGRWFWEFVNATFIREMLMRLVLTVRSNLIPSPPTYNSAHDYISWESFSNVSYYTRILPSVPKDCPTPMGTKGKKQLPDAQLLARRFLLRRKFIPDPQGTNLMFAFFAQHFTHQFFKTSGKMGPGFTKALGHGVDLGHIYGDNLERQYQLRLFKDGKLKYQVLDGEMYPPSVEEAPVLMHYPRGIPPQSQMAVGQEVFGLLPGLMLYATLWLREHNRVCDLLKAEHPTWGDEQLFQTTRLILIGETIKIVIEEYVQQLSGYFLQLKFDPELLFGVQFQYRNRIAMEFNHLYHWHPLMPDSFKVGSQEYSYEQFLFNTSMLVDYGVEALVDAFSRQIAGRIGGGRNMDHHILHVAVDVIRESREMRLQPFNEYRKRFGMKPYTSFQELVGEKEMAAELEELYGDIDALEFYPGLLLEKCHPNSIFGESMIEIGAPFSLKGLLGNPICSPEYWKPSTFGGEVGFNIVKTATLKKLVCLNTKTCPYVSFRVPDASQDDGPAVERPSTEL

- clearance [2]: 10 mL/min
- Stability (Plasma): Stable
- remaining at 0.5 h [4]: 100%
- remaining at 0.5 h [6]: 100%
- Vdss (Rattus norvegicus [10]): 367 mL
- inhibition [11]: 100%
- solubility at 1.5 h [13]: > 200 µM
- IC50 [14]: 600 nM
- Drug metabolism (Rattus norvegicus [15]): Active
- remaining at 1 h [16]: 100%
Structure (SMILES): Cc1c(CC(=O)NCCO[N+](=O)[O-])cc(-c2ccc(S(C)(=O)=O)cc2)n1-c1ccc(F)cc1
- Activity (Mus musculus [1]): 0%
- Activity (Mus musculus [3]): Dose-dependent effect
- Activity (Mus musculus [5]): 32%
- Activity (Mus musculus [7]): 75%
- Activity (Liver [8]): tde
- Activity (Mus musculus [9]): 4%
- Activity (Liver [12]): 27 µM
- Activity (Liver [17]): 38.3 µM
